Drawing on ChEMBL document CHEMBL2390836, “Synthesis and antitumor activities of naturally occurring oleanolic acid triterpenoid saponins and their derivatives” (Eur J Med Chem, 2013), this text covers IC50 for 21 compounds.

Common to all, as to type: functional, cell-based
Experiment [1] has as its system A-375. Description: Cytotoxicity against human A375 cells after 72 hrs by sulforhodamine B assay. The conditions noted are these: A-375, 72 h. In short, it runs like this:
(§1)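 Cells seeded in 96-well plates and exposed in triplicate to a concentration gradient at 37 °C for 72 h. Total protein staining with sulforhodamine B was the read-out. IC50 was calculated by the Logit method from at least three independent experiments.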
A general note: The SRB assay estimates cell density from bound dye.

In experiment [2] the test system is A549. The experiment in a line: Cytotoxicity against human A549 cells after 72 hrs by sulforhodamine B assay. The conditions noted are these: A549, 72 h. In short, it runs like this:
as §1

The subject of experiment [3] is HL-60. The experiment in a line: Cytotoxicity against human HL60 cells after 72 hrs by MTT assay. The conditions noted are these: HL-60, 72 h. In short, it runs like this:
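HL-60 human promyelocytic leukemia cells were plated in 96 wells and treated in triplicate with graded concentrations at 37 °C for 72 h. Viability was read by MTT reduction. IC50 was obtained by the Logit method from at least three independent experiments.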
(Tetrazolium assays rely on reduction of a dye to a coloured formazan, in cell work by metabolically active cells.)

What is called IC50 is the concentration that gives 50% inhibition. A lower IC50 goes with greater potency in that assay. As for `C[C@@H]1O[C@@H](O[C@H]2[C@H](O[C@H]3CC[C@]4(C)[C@H]5CC=C6[C@@H]7CC(C)(C)CC[C@]7(C(=O)O)CC[C@@]6(C)[C@]5(C)CC[C@H]4C3(C)C)O[C@H](CO)[C@@H](O)[C@@H]2O)[C@H](O)[C@H](O)[C@H]1O`, the IC50 in experiment [1] came to 11.6 µM; in experiment [2], 23.5 µM; in experiment [3], 12.9 µM.

In the case of `C[C@@H]1O[C@@H](O[C@H]2[C@H](O[C@H]3CC[C@]4(C)[C@H]5CC=C6[C@@H]7CC(C)(C)CC[C@]7(C(=O)O)CC[C@@]6(C)[C@]5(C)CC[C@H]4C3(C)C)O[C@H](CO)[C@H](O)[C@@H]2O)[C@H](O)[C@H](O)[C@H]1O`, the IC50 in experiment [1] worked out at 5.1 µM; in experiment [2], 12.4 µM; in experiment [3], 2.5 µM.

Consider `CC1(C)CC[C@]2(C(=O)O)CC[C@]3(C)C(=CC[C@@H]4[C@@]5(C)CC[C@H](O[C@@H]6O[C@H](CO)[C@H](O)[C@H](O)[C@H]6O[C@@H]6O[C@H](CO)[C@@H](O)[C@H](O)[C@H]6O)C(C)(C)[C@@H]5CC[C@]43C)[C@@H]2C1`, for which the IC50 in experiment [1] stood at 9.7 µM; in experiment [2], 17.9 µM; in experiment [3], 10.1 µM.

On to `C[C@@H]1O[C@@H](O[C@H]2[C@H](O[C@H]3CC[C@]4(C)[C@H]5CC=C6[C@@H]7CC(C)(C)CC[C@]7(C(=O)O[C@@H]7O[C@H](CO[C@@H]8O[C@H](CO)[C@@H](O)[C@H](O)[C@H]8O)[C@@H](O)[C@H](O)[C@H]7O)CC[C@@]6(C)[C@]5(C)CC[C@H]4C3(C)C)OC[C@@H](O)[C@@H]2O)[C@H](O)[C@H](O[C@@H]2OC[C@@H](O)[C@H](O)[C@H]2O)[C@H]1O`, for which the IC50 in experiment [1], in experiment [2] and in experiment [3] was over 20 µM in each case.

On to `C[C@@H]1O[C@@H](O[C@H]2[C@H](O[C@H]3CC[C@]4(C)[C@H]5CC=C6[C@@H]7CC(C)(C)CC[C@]7(C(=O)O)CC[C@@]6(C)[C@]5(C)CC[C@H]4C3(C)C)O[C@H](CO)[C@@H](O)[C@@H]2O[C@@H]2O[C@@H](C)[C@H](O)[C@@H](O)[C@H]2O)[C@H](O)[C@H](O)[C@H]1O`, for which the half-inhibitory concentration (IC50) in experiment [1], in experiment [2] and in experiment [3] was over 20 µM each time.

Regarding `C[C@@H]1O[C@@H](O[C@H]2[C@H](O[C@H]3CC[C@]4(C)[C@H]5CC=C6[C@@H]7CC(C)(C)CC[C@]7(C(=O)O)CC[C@@]6(C)[C@]5(C)CC[C@H]4C3(C)C)OC[C@@H](O)[C@@H]2O)[C@H](O)[C@H](O)[C@H]1O`, the IC50 in experiment [1] came to 5 µM; in experiment [2] it was 10.7 µM; in experiment [3], 3.6 µM.

With `C[C@@H]1O[C@@H](O[C@@H]2[C@@H](O)[C@H](O[C@H]3CC[C@]4(C)[C@H]5CC=C6[C@@H]7CC(C)(C)CC[C@]7(C(=O)O)CC[C@@]6(C)[C@]5(C)CC[C@H]4C3(C)C)O[C@H](CO)[C@H]2O)[C@H](O)[C@H](O)[C@H]1O`, the IC50 in experiment [1], in experiment [2] and in experiment [3] was over 20 µM throughout.

`C[C@@H]1O[C@@H](O[C@H]2[C@H](O[C@H]3CC[C@]4(C)[C@H]5CC=C6[C@@H]7CC(C)(C)CC[C@]7(C(=O)O)CC[C@@]6(C)[C@]5(C)CC[C@H]4C3(C)C)OC[C@@H](O)[C@@H]2O)[C@H](O)[C@H](O[C@@H]2O[C@H](CO)[C@@H](O)[C@H](O)[C@H]2O)[C@H]1O`: the IC50 in experiment [1] turned out to be 5.5 µM; in experiment [2] it was 14.7 µM; in experiment [3], 4.6 µM.

As to `C[C@@H]1O[C@H](O[C@H]2[C@H](O[C@H]3CC[C@]4(C)[C@H]5CC=C6[C@@H]7CC(C)(C)CC[C@]7(C(=O)O)CC[C@@]6(C)[C@]5(C)CC[C@H]4C3(C)C)OC[C@H](O)[C@@H]2O)[C@H](O)[C@H](O)[C@H]1O`, the IC50 came out at 7.7 µM in experiment [1], 17.5 µM in experiment [2] and 4.2 µM in experiment [3].

In the case of `C[C@@H]1O[C@@H](O[C@H]2[C@H](O[C@H]3CC[C@]4(C)[C@H]5CC=C6[C@@H]7CC(C)(C)CC[C@]7(C(=O)O[C@@H]7O[C@H](CO[C@@H]8O[C@H](CO)[C@@H](O)[C@H](O)[C@H]8O)[C@@H](O)[C@H](O)[C@H]7O)CC[C@@]6(C)[C@]5(C)CC[C@H]4C3(C)C)OC[C@@H](O)[C@@H]2O)[C@H](O)[C@H](O[C@@H]2O[C@H](CO)[C@@H](O[C@@H]3O[C@H](CO)[C@@H](O)[C@H](O)[C@H]3O)[C@H](O)[C@H]2O)[C@H]1O`, the IC50 in experiment [1], in experiment [2] and in experiment [3] was over 20 µM throughout.

In the case of `C[C@@H]1O[C@@H](O[C@H]2[C@@H](O[C@H]3CC[C@]4(C)[C@H]5CC=C6[C@@H]7CC(C)(C)CC[C@]7(C(=O)O)CC[C@@]6(C)[C@]5(C)CC[C@H]4C3(C)C)OC[C@H](O)[C@@H]2O)[C@H](O)[C@H](O)[C@H]1O`, the concentration for half-maximal inhibition (IC50) in experiment [1], in experiment [2] and in experiment [3] was over 20 µM throughout.

`C[C@@H]1O[C@@H](O[C@H]2[C@H](O)[C@@H](O)[C@H](OC[C@H]3O[C@@H](OC(=O)[C@]45CCC(C)(C)C[C@H]4C4=CC[C@@H]6[C@@]7(C)CC[C@H](O[C@@H]8OC[C@@H](O)[C@H](O)[C@H]8O)C(C)(C)[C@@H]7CC[C@@]6(C)[C@]4(C)CC5)[C@H](O)[C@@H](O)[C@@H]3O)O[C@@H]2CO)[C@H](O)[C@H](O)[C@H]1O`: the figures for the IC50 in experiment [1], in experiment [2] and in experiment [3] were 13.5 µM, 11.9 µM and 5.7 µM, respectively.

As to `C[C@@H]1O[C@@H](O[C@H]2[C@H](O[C@H]3CC[C@]4(C)[C@H]5CC=C6[C@@H]7CC(C)(C)CC[C@]7(C(=O)O[C@@H]7O[C@H](CO[C@@H]8O[C@H](CO)[C@@H](O[C@@H]9O[C@@H](C)[C@H](O)[C@@H](O)[C@H]9O)[C@H](O)[C@H]8O)[C@@H](O)[C@H](O)[C@H]7O)CC[C@@]6(C)[C@]5(C)CC[C@H]4C3(C)C)OC[C@@H](O)[C@@H]2O)[C@H](O)[C@H](O)[C@H]1O`, the IC50 in experiment [1] was 7.3 µM; in experiment [2], 10.5 µM; in experiment [3] it was 3.2 µM.

As to `C[C@@H]1O[C@@H](O[C@H]2[C@H](O[C@H]3CC[C@]4(C)[C@H]5CC=C6[C@@H]7CC(C)(C)CC[C@]7(C(=O)O)CC[C@@]6(C)[C@]5(C)CC[C@H]4C3(C)C)OC[C@H](O)[C@@H]2O)[C@H](O)[C@H](O[C@@H]2O[C@H](CO)[C@@H](O)[C@H](O)[C@H]2O)[C@H]1O`, the IC50 was 12.1 µM in experiment [1], 16.7 µM in experiment [2] and 6.1 µM in experiment [3].

As for `C[C@@H]1O[C@@H](O[C@H]2[C@H]3OC(c4ccccc4)OC[C@H]3O[C@@H](O[C@H]3CC[C@]4(C)[C@H]5CC=C6[C@@H]7CC(C)(C)CC[C@]7(C(=O)O)CC[C@@]6(C)[C@]5(C)CC[C@H]4C3(C)C)[C@@H]2O[C@@H]2O[C@@H](C)[C@H](O)[C@@H](O)[C@H]2O)[C@H](O)[C@H](O)[C@H]1O` (stereo partly drawn), the IC50 in experiment [1], in experiment [2] and in experiment [3] was over 20 µM throughout.

On to `C[C@@H]1O[C@@H](O[C@@H]2[C@@H](O)[C@H](C)O[C@@H](O[C@H]3[C@H](O[C@H]4CC[C@]5(C)[C@H]6CC=C7[C@@H]8CC(C)(C)CC[C@]8(C(=O)O)CC[C@@]7(C)[C@]6(C)CC[C@H]5C4(C)C)OC[C@@H](O)[C@@H]3O)[C@@H]2O)[C@H](O)[C@H](O)[C@H]1O`, for which the IC50 in experiment [1] was found to be 8.4 µM; in experiment [2], 16.2 µM; in experiment [3], 9.3 µM.

Take `COc1cccc2c1C(=O)c1c(O)c3c(c(O)c1C2=O)C[C@@](O)(C(=O)CO)C[C@@H]3O[C@H]1C[C@H](N)[C@H](O)[C@H](C)O1` [DOXORUBICIN]: the IC50 in experiment [1] came out at 0.75 µM; in experiment [2], 0.56 µM; in experiment [3], 0.9 µM.

As for `C[C@@H]1O[C@@H](O[C@H]2[C@H](O[C@H]3CC[C@]4(C)[C@H]5CC=C6[C@@H]7CC(C)(C)CC[C@]7(C(=O)O)CC[C@@]6(C)[C@]5(C)CC[C@H]4C3(C)C)OC[C@H](O[C@@H]3O[C@H](CO)[C@@H](O)[C@H](O)[C@H]3O)[C@@H]2O)[C@H](O)[C@H](O[C@@H]2O[C@H](CO)[C@@H](O[C@@H]3O[C@H](CO)[C@@H](O)[C@H](O)[C@H]3O)[C@H](O)[C@H]2O)[C@H]1O`, the concentration for half-maximal inhibition (IC50) stood at 3.5 µM in experiment [1], 6.2 µM in experiment [2] and 3.1 µM in experiment [3].

On to `C[C@@H]1O[C@@H](O[C@H]2[C@@H](O)[C@@H](CO)O[C@@H](O[C@H]3CC[C@]4(C)[C@H]5CC=C6[C@@H]7CC(C)(C)CC[C@]7(C(=O)O)CC[C@@]6(C)[C@]5(C)CC[C@H]4C3(C)C)[C@@H]2O)[C@H](O)[C@H](O)[C@H]1O`, for which the IC50 in experiment [1] is 15.4 µM; in experiment [2] it was 15.2 µM; in experiment [3] it was over 20 µM.

In the case of `C[C@@H]1O[C@@H](O[C@H]2[C@H](O[C@H]3CC[C@]4(C)[C@H]5CC=C6[C@@H]7CC(C)(C)CC[C@]7(C(=O)O)CC[C@@]6(C)[C@]5(C)CC[C@H]4C3(C)C)OC[C@@H](O)[C@@H]2O)[C@H](O)[C@H](O[C@@H]2OC[C@@H](O)[C@H](O)[C@H]2O)[C@H]1O`, the results for the IC50 in experiment [1], in experiment [2] and in experiment [3] were 6.3 µM, 11.5 µM and 4.5 µM, respectively.

For the compound `C[C@@H]1O[C@@H](O[C@H]2[C@H](O[C@H]3CC[C@]4(C)[C@H]5CC=C6[C@@H]7CC(C)(C)CC[C@]7(C(=O)O[C@@H]7O[C@H](CO[C@@H]8O[C@H](CO)[C@@H](O)[C@H](O)[C@H]8O)[C@@H](O)[C@H](O)[C@H]7O)CC[C@@]6(C)[C@]5(C)CC[C@H]4C3(C)C)OC[C@@H](O)[C@@H]2O)[C@H](O)[C@H](O[C@@H]2O[C@H](CO)[C@@H](O)[C@H](O)[C@H]2O)[C@H]1O`, the IC50 in experiment [1], in experiment [2] and in experiment [3] was over 20 µM throughout.
